S1P3 agonist: human S1P3 receptor agonists, primary screen, cell-based, primary and confirmation, NFAT-BLA reporter; Sphingosine 1-phosphate receptor 3 (Homo sapiens), Q99500; S1P3 NFAT-BLA reporter cells, agonism, FRET ratio; relative to 1 µM S1P, basal subtracted; activation, % at 4.5 µM; 0.1% of 60,000 active; AID 373, 2006;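 active = activation above the screen-wide mean plus 3 SD, cut at about 4.5% in these data, passing the limit was not always enough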
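Measure – % activation relative to 1 µM S1P (100%), per plate · System – stable CHO line with human S1P3, Gα16, NFAT-BLA reporter · Timing – cells plated overnight, compound 4 h 37 °C, substrate 2 h RT · Technique – fluorescent BLA substrate, ex 405 nm, em 460/535 nm ratio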
TNAP act DEA: human TNAP enzyme activators, primary screen, biochemical, luminescent, intermediate phosphate acceptor level; Alkaline phosphatase, tissue-nonspecific isozyme (Homo sapiens), P05186; purified TNAP, CDP-star luminescence, 100 mM DEA, 30 min; active compounds read high; scale: 0 levamisole-inhibited, 1 vehicle-only enzyme; activation factor at 20 µM; 64,000 tested, under 10 active; AID 813, 2007;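 active = activation factor of at least 2 at 20 µM, relative to controls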
M1 antagonist: antagonists of rat M1 muscarinic receptor; AID 628, 2007; B-score at 10 µM; CHO-M1 cells, Fluo-4 calcium, ACh EC80 antagonist mode; active compounds read low; 3.4% of 64,000 active;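 active = calcium fluorescence response, raw or row-and-column corrected B-score, differing from the plate sample mean either way at a set confidence level, mostly lower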
S1P1 ag-PAM: S1P1 agonists and agonism potentiators, primary screen, cell-based, primary and confirmation screens, CRE-bla reporter | activation, % at 9.5 µM | S1P1 CRE-bla cells, forskolin, beta-lactamase FRET, potentiator mode; S1P1 agonist co-added at EC20, 2 nM; 100% = saturating reference agonist, 0% = basal | AID 449, 2006 | 0.57% of 56,000 active;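 active = activation above a cutoff set at the mean activation of all tested compounds plus 3 SD, cut at about 54% in these data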;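 note: forskolin at 4 µM as EC80 and the EC20 agonist is SEW2871; 100% = SEW2871 at its EC100 plus forskolin at EC80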
Target sequence (P21453 whole entry, looked up): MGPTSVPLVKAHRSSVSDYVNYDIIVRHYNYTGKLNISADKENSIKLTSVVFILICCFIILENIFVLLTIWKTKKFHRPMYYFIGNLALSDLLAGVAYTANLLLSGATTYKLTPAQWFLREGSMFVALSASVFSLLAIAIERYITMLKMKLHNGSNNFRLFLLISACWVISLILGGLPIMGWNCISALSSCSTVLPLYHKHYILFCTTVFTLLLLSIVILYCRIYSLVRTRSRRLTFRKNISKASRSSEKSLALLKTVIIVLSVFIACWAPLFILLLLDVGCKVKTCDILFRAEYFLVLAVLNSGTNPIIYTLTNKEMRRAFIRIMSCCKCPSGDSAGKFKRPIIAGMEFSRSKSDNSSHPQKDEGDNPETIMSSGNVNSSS
M1 agonist: M1 muscarinic receptor agonists, primary screen, CHO-M1 cells, Fluo-4 calcium, agonist mode; Muscarinic acetylcholine receptor M1; Fluo-4 calcium fluorescence; active compounds read high; B-score at 10 µM; 3% of 64,000 active; AID 626, 2007;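 active = fluorescence rise, raw or as B-score row- and column-corrected plate score, outside the 99.7% band of its plate's samples, either direction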
D1 mod: D1 CRE-luciferase signal change, two-sided – cell-based, HEK293 D1, dopamine EC30, D1 allosteric modulator project, primary screen; D(1A) dopamine receptor (Homo sapiens), P21728; dopamine EC30 potentiation; actives deviate in either direction; B-score at 10 µM; 5.9% of 58,000 active;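 active = luminescence count or its row- and column-corrected plate score outside the 99.7% band of the plate's sample wells, on either side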
M1 antag conf: rat M1 muscarinic receptor antagonists, confirmation, CHO cells, Fluo-4 calcium, duplicate; 43% of 1,700 active; shares compounds with M1 antagonist; AID 677, 2007; ACh EC80 antagonism; active compounds read low; calcium response (max-min fluorescence) at 10 µM;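 active = calcium response below the same-plate mean of wells given acetylcholine alone at its 80%-effect dose, minus 3 SD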;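 note: raw fluorescence intensity difference in arbitrary instrument units and not normalized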
mGluR4 antag: human mGluR4 response to M1 antagonist hits, M1 allosteric modulator project, cell-based, antagonist mode, secondary assay 1 | shares compounds with M1 antagonist | CHO-mGluR4 calcium flux, Fluo-4 fluorescence, glutamate EC80; active compounds read low | fluorescence response (max-min) at 10 µM | 0.9% of 1,700 active | AID 678, 2007;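 active = fluorescence response below the plate's average for near-maximal glutamate wells, less 3 SD of those wells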;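 note: raw unnormalized fluorescence span taken in the window right after glutamate addition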
* = called active by the depositor; nt = not tested or not shown. The list is not random: actives were taken first. Their share in the collection is about 11%.

SMILES	S1P3 agonist	TNAP act DEA	M1 antagonist	S1P1 ag-PAM	M1 agonist	D1 mod	M1 antag conf	mGluR4 antag
CC1(C)CC(=O)C=C(NCCN2CCN(C(=O)Nc3ccccc3)CC2)C1	0.1	0.8	-0.956	-29.1	-0.149	-0.0876	nt	nt
O=C(Nc1ccc2c(c1)OCO2)C(c1ccccc1)N1CCCCC1 (stereo not given)	-1.5	0.9	-3.39*	9.7	-0.628	-0.745	501*	205
COc1ccc(NC(=O)CN2CCN(CC(=O)Nc3ccccc3Cl)CC2)cc1Cl	-1.3	1	0.0346	26.5	1.04	0.455	nt	nt
Cc1cccc2cc(COC(=O)C3CCCCC3)c(=O)[nH]c12	-1.7	0.9	0.355	1.0	-0.218	0.173	nt	nt
CN1C(=O)C(O)(C2COC(C)(C)CC2=O)c2ccccc21 (stereo not given)	-1.6	0.9	-3.78*	5.9	1.03	-1.56	472*	237
CC(=O)C1C(c2ccc(OC(F)F)cc2)NC(=O)NC1(O)C(F)(F)F (stereo not given)	-1.6	0.9	0.314	4.3	-0.0683	-0.43	nt	nt
Cc1ccc(Cl)cc1N1CCN(C(c2ccc(C#N)cc2)c2nnnn2C2CCCC2)CC1 (stereo not given)	-1.6	0.9	-4.07*	-3.3	-1.2	-0.275	643	243
Cc1nc2sc3c(c2c(=O)o1)CC(C)(C)OC3	-3.4	0.9	-0.238	0.9	0.635	-0.0712	nt	nt
COc1cccc(CNC(=O)C2CCCN(S(=O)(=O)c3c(C)n[nH]c3C)C2)c1 (stereo not given)	0.4	0.8	-0.403	12.9	-0.104	0.276	nt	nt
COc1ccc(NC(=O)c2ccco2)cc1NC(=O)c1cccnc1	-1.6	0.9	-0.853	-6.3	0.847	-0.065	nt	nt
CC1C2C(C)N(C)C(=O)N(C)C2N(C)C(=O)N1C (stereo not given)	0.3	0.9	0.00518	-5.7	-0.23	0.303	nt	nt
CCOC(=O)C1=C(C)NC(=O)NC1c1cc(Br)c(O)c(OC)c1 (stereo not given)	-0.1	nt	0.00719	-23.1	-0.714	0.126	nt	nt
COC(=O)c1ccccc1NC(=O)C1CCCN(S(C)(=O)=O)C1 (stereo not given)	0.0	1	0	-14.1	-0.246	0.815	nt	nt
CCOC(=O)c1c(NC(=O)c2nc3n(n2)C(C(F)F)CC(C)N3)sc2c1CCCC2 (stereo not given)	-0.7	0.9	-5.65*	-49.9	0.428	2.05	647	238
c1coc(C2Nc3cccc4cccc(c34)N2)c1	-1.7	0.8	-2.17*	-15.1	0.254	-0.287	602	249
CCN(CCNC(=O)C1CCN(c2nnc(-n3cccc3)s2)CC1)c1ccccc1	0.7	0.9	-0.826*	-1.7	-0.426	-1.24	630	192
COc1ccc(-n2[nH]c(C)cc2=O)cc1	-0.5	1	-0.902	4.9	-0.463	0.0685	nt	nt
COC(=O)C(C)Sc1nc2c(cnn2-c2ccc(C)cc2)c(=O)[nH]1 (stereo not given)	-0.2	1	0.189	-15.5	0.449	1.53	nt	nt
O=C(O)Cn1cc(C(=O)c2cccs2)c2ccccc21	0.2	0.9	1.16	-18.7	0	-0.293	nt	nt
COc1ccc(-c2oc3ncn(CCN4CCOCC4)c(=N)c3c2-c2ccc(OC)cc2)cc1	-0.5	0.9	-11.1*	-27.5	-0.171	1.68	261*	264
CCn1c(=N)n(CC(=O)C23CC4CC(CC(C4)C2)C3)c2ccccc21	-0.3	1	-12.1*	-27.8	-1.77	-0.979	198*	259
Cc1cc(C(=O)CSc2nnnn2C)c(C)n1-c1ccc2c(c1)OCCO2	-0.1	1	-2.76*	3.1	-0.894	0.833	435*	297
COC(=O)[C@H](C)NC(=O)Nc1cc(OC)ccc1OC	-0.9	1	-1.36*	-7.5	0.675	3.62	614	241
CCCCOc1ccc(C(=O)N2CCCCCC2)cc1	-0.8	1	-0.159	-2.9	0	-0.657	nt	nt
CC(C)Sc1nc(SCC(=O)NCc2ccco2)c2c3c(sc2n1)COC(C)(C)C3	nt	0.9	-1.92*	nt	0	nt	681	214
SMILES	S1P3 agonist	TNAP act DEA	M1 antagonist	S1P1 ag-PAM	M1 agonist	D1 mod	M1 antag conf	mGluR4 antag
S=c1[nH]nc(-c2ccc(Br)cc2)n1Cc1ccco1	0.9	0.8	-10.2*	-5.3	-0.0942	-1.21	326*	227
COc1ccccc1S(=O)Cc1ccc(C(=O)NCCc2ccc(Cl)cc2)o1 (stereo not given)	0.7	0.9	-3.15*	3.7	2.44	-2.83	545	193
CCOC(=O)Nc1ccc2c(c1)N(C(=O)CCN(C)C)c1ccccc1S2	1.1	0.9	-10.3*	81.7	-0.095	-0.713	21.9*	251
Cc1cccc(C)c1NC(=O)CSCC(=O)c1ccc(O)c(O)c1	-2.7	0.7	-0.235	20.1	0.185	-0.424	nt	nt
O=C(CN1CCC(NC(=O)Nc2ccccc2-c2ccccc2)CC1)NCc1ccco1	-1.4	0.9	-4.03*	-6.5	-1.35	0.123	215*	197
O=C(c1cc2c(=O)oc3ccccc3c2s1)N1CCN(c2ccccn2)CC1	nt	0.9	0	nt	-1.43	-0.0371	nt	nt
CN(C(=O)COC(=O)c1nc(-c2ccccc2)n(-c2ccccc2)n1)C1CCS(=O)(=O)C1 (stereo not given)	-1.5	0.9	-4.76*	-1.9	0.325	nt	231*	211
COc1cccc(N2C(=O)C3C(C2=O)C2C=CC3C23CC3)c1 (stereo not given)	-0.6	0.9	-3.13*	-19.5	0.116	nt	655	190
CC1Cc2ccccc2N1C(=O)CSc1nnc(Cn2nnc3ccccc32)n1C (stereo not given)	0.3	0.9	-0.231	-5.6	0.0921	-0.582	nt	nt
COc1ccccc1C(=O)Nc1ccc(S(=O)(=O)Nc2cc(C)on2)cc1	nt	1	0.93	nt	0.51	1.01	nt	nt
CC(C)(C)N(Cc1ccccc1)C(=O)c1ccc2c(c1)OCCO2	-0.5	0.9	-1.79*	-4.5	0.0592	-0.055	483	204
Nn1c(SCC(=O)Nc2cccc(F)c2)nnc1C1CCCCC1	-0.1	0.9	-0.629	-16.6	0.0177	0.0141	nt	nt
CC(C)=CC/C=C1\CCC(C(=O)O)C(C(=O)O)C1 (stereo not given)	-1.3	1	-13.8*	-0.8	-0.14	-1.15	671	227

High-throughput results as filed in PubChem BioAssay.
